From PubChem
Only some compounds are listed: those with a hit (about 5.9% of all), similar ones and a draw of the others.
Jurkat viability: reduces viability or proliferation of Jurkat cells; Jurkat E6.1 viability, ATP luminescence, 48 h; inhibition, % at 4 µM; actives 1.2% (n = 56,000);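 active = inhibition above the mean inhibition of all tested compounds plus 3 SD, cut at about 28% in these data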
HUVEC prolif 384: human endothelial cell proliferation inhibition. actives 1.1% (n = 86,000). viability, % at 10 µM (by protocol). HUVEC proliferation, CellTiter-Glo luminescence, 72 h; active compounds read low. AID 648;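 active = viability at or below 30%; inactive = viability above 30%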;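 note: 100% = median luminescence of DMSO-only cell control wells on each plate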
Pyk2 oligo antag: Pyk2 (human) oligomerization antagonism; z-score (the deposit names both 25 µM and 10 µM); Q14289; actives 0.83% (n = 99,000); Q293 cells, Pyk2 FERM NanoBiT luminescence; active compounds read low; AID 1347419;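 active = Z-score of -3 or lower, scaled per plate to the spread of control and sample wells; inactive = z-score above -3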;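 note: negative z-score means lost luminescence so less FERM oligomerization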
Target sequence (Q14289 whole entry, looked up): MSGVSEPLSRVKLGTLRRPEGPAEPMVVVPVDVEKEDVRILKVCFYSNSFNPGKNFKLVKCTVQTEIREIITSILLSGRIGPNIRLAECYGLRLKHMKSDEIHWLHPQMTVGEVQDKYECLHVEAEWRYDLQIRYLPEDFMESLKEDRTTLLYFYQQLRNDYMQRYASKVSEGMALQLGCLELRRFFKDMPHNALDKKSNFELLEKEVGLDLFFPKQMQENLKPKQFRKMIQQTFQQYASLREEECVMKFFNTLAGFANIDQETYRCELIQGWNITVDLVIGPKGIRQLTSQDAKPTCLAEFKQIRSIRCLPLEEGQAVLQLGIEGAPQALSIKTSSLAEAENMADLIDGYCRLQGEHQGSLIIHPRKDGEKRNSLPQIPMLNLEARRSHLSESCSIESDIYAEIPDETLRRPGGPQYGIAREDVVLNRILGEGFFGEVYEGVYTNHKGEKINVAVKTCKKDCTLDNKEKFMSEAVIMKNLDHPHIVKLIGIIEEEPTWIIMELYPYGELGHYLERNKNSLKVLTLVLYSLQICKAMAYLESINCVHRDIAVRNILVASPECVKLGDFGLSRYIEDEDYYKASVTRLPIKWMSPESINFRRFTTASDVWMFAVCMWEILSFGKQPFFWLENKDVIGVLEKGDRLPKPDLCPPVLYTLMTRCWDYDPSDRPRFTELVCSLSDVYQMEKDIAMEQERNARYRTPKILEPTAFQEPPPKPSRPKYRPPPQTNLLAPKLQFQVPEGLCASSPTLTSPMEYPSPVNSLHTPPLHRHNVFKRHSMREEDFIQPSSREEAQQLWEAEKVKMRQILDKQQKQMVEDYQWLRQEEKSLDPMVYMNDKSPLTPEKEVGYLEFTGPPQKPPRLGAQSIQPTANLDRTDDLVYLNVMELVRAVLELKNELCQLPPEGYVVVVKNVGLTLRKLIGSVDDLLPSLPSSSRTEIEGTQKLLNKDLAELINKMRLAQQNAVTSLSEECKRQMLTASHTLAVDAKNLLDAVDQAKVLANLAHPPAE
Fibroblast inh: blocks proliferation of human lung fibroblasts | LL 47 human lung fibroblast viability, ATP luminescence; active compounds read low | viability, % at 10 µM | actives 1.1% (n = 85,000);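 active = viability at or below 50% in the single dose screen; inactive = viability above 50%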;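 note: compound exposure lasted 72 h before the ATP readout; 100% = median luminescence of untreated cell-only wells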
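Material: human LL 47 lung fibroblast cells; quantity: 1,150 cells/well; medium: IMEM plus 15% FBS; doses: 0.1% DMSO in all compound wells; timing: overnight attachment after seeding, then 72 h compound exposure at 37 °C; detection: CellTiter-Glo luminescence; measure: % viability of median cell-only signal; controls: cell-only wells, no compound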
H69AR inhibit: growth inhibitors of human H69AR lung tumor cells; H69AR lung tumor viability, ATP luminescence, 72 h; active compounds read low; viability, % at 10 µM; actives 6% (n = 85,000); AID 598;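 active = viability at or below 40%; inactive = viability above 40%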;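 note: multidrug resistant small cell line overexpressing MRP-1 efflux transporter; 100% = mean luminescence of untreated control wells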
MT1-MMP txn act: MT1-MMP promoter transcription activation; activation factor at 10 µM; actives 0.16% (n = 86,000); AID 750; HT1080 MT1-MMP promoter luciferase reporter, luminescence, overnight; active compounds read high;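 active = activation factor of at least 2 for MT1-MMP transcription at 10 µM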
An asterisk follows results filed as active; . = no result given.

SMILES | Jurkat viability | HUVEC prolif 384 | Pyk2 oligo antag | Fibroblast inh | H69AR inhibit | MT1-MMP txn act
O=c1[nH]c(CN2CCN(C/C=C/c3ccccc3)CC2)nc2cc(Cl)ccc12 | 7 | 28* | 0.3 | 82 | 88 | 1.1
CCOC(=O)COc1ccc(S(=O)(=O)NCCC2=CCCCC2)cc1 | -2 | 4.4* | 1.2 | 93 | 92 | 1.2
Cc1ccsc1C1Nc2ccc3ncccc3c2C2=C1C(=O)CCC2 (centres undefined) | . | . | -1.9 | . | . | .
O=C(Cc1c(F)cccc1Cl)NCCCn1ccnc1 | . | . | -0.32 | . | . | .
CNC(=O)C1(CC(C)C)C=CCN1C(=O)c1ccccc1 (centres undefined) | . | . | . | . | . | 1
CCCN1C(=O)c2ccccc2NC1c1ccc(OC)cc1O (centres undefined) | 36* | 79 | 0.04 | 82 | 108 | 1.3
CCOC(=O)c1nnn(-c2nonc2-n2cccc2)c1CCl | . | 3.3* | -0.19 | 35* | 1.5* | 0.9
COc1ccc2nc3oc(C(=O)Nc4ccc(OC)c(OC)c4)cc3cc2c1 | . | 106 | 0.26 | 97 | 77 | 1
Cc1ccc(NC(=O)c2cc(N3CCOCC3)nc3ccccc23)cc1 | . | 91 | 1.1 | 86 | 33* | 1.3
O=C(COc1ccc(/C=N/NC(=O)c2ccccc2)cc1)Nc1ccc([N+](=O)[O-])cc1 | . | . | 0.21 | . | . | .
O=C(Cn1nnc(-c2ccccc2NC(=O)c2ccco2)n1)Nc1ccccc1 | -3 | 46 | -2.7 | 78 | 23* | 1
CCOC(=O)c1cccc2c1-c1ccccc1/C2=N/O | 15 | 14* | -2.4 | 89 | 28* | 1.2
COc1ccc(C2=NOC(C(=O)NCc3cccs3)C2)cc1OC (centres undefined) | . | 65 | . | 58 | 24* | 0.5
CCn1cc(C(=O)N2CC(C)CC(C)C2)c(=O)c2cc(S(=O)(=O)N3CCOCC3)ccc21 (centres undefined) | 12 | 100 | 0.82 | 97 | 80 | 0.9
Cc1cc(C)c(S(=O)(=O)n2ccc3ccccc32)c(C)c1 | . | 89 | . | 98 | 7.8* | 1.1
COc1ccc(-c2cc(C(F)(F)F)nc(N3CCN(Cc4ccccc4)CC3)n2)cc1OC | . | 94 | 0.49 | 100 | 103 | 1.2
Oc1ccccc1CNc1cnc2ccccc2c1 | . | 87 | -0.03 | 101 | 90 | 2.1*
CCCCCCN(C(=O)CCCCCN1C(=O)NC(c2ccc(-c3ccccc3)cc2)C(C(=O)OCc2ccccc2)=C1C)C(C(=O)NCCCC)c1ccc(O)c(C(=O)OC)c1 (centres undefined) | . | . | . | . | . | 1
Brc1ccc(-c2csc(NNC3=NCCCCC3)n2)cc1 | . | 83 | -0.08 | 48* | 41 | 1.2
Cc1ccc(C(=O)n2c3ccccc3c3ccccc32)cc1 | . | 53 | -0.18 | 46* | 18* | .
COCCCNC(=O)C(=O)N/N=C/c1ccc(OCC(=O)Nc2cccc(Cl)c2C)c(OC)c1 | . | . | -0.09 | . | . | .
CCC(C)(C)n1nnnc1C(c1ccc(O)c(OC)c1)N1CCN(c2nc3ccccc3s2)CC1 (centres undefined) | 6 | 93 | -1.2 | 94 | 14* | 1.2
C=CCNCC(=O)NN=C(c1ccccc1)c1ccccc1 | . | . | 0.16 | . | . | .
CCC/C=C(\CCC)C(NP(=O)(c1ccccc1)c1ccccc1)c1ccc(-c2ccccc2)cc1 (centres undefined) | . | . | . | . | . | 1.4
COc1cc(/C=N/N(C)c2ccccc2)ccc1O | . | 40 | -3* | 83 | 70 | 1.2
SMILES | Jurkat viability | HUVEC prolif 384 | Pyk2 oligo antag | Fibroblast inh | H69AR inhibit | MT1-MMP txn act
COc1ccccc1NC(=O)C1=C(C)Nc2nnnn2C1c1ccccc1OC (centres undefined) | -3 | 93 | 0.5 | 102 | 99 | 1.1
COC(=O)c1c(NC(=O)CN2CCC(C)CC2)c2c(C)cccc2n1C | 2 | 90 | . | 93 | 90 | 1.1
CC(=O)NNc1ccc(C(F)(F)F)cc1[N+](=O)[O-] | . | 96 | 0.22 | 102 | 93 | 1.3
COc1ccc(-c2coc3c(CN4CCCCC4)c(O)c(CN4CCCCC4)c(O)c3c2=O)cc1 | 3 | 85 | . | 85 | 7.2* | 1.2
Cc1ccc(-c2ccc(/C=N\NC(=O)C3C(=O)NCC3c3ccccc3)o2)cc1Cl (centres undefined) | . | . | 0.22 | . | . | .
Cc1cccc(C(=O)CC(=O)c2cc(Cl)ccc2O)c1 | . | 3.3* | -0.63 | 31* | 18* | 0.9
CC1C(c2ccccc2)N(C)C(c2ccccc2)C(C)C1(O)C#Cc1ccccc1 (centres undefined) | . | . | -0.46 | . | . | .
Cc1cc2cc(CN(Cc3ccc4c(c3)OCO4)Cc3nnnn3C3CCCC3)c(=O)[nH]c2cc1C | -2 | 66 | -1.4 | 96 | 67 | 1.1
CCOc1ccc2nc(NC(=O)CSc3nc4c(c(=O)n(C)c(=O)n4C)n3C(C)C)sc2c1 | 0 | 8.9* | -1.5 | 100 | 30* | 1
N#CC1(Cc2ccc(Cl)cc2)c2ccccc2C=CN1C(=O)c1ccccc1 (centres undefined) | . | . | 1.1 | . | . | .
Cc1ccc(-n2nnc3c(=O)n(Cc4cc(C)ccc4C)cnc32)cc1 | 2 | 63 | -0.3 | 99 | 33* | 1.1
CCCn1nc([N+](=O)[O-])c(C(C#N)c2nc3ccccc3s2)c(Cl)c1=O (centres undefined) | . | . | -3.2* | . | . | .
CC(C)COC(=O)Cn1cnc2ccc(Br)cc2c1=O | -5 | 82 | 1 | 89 | 91 | 1.3
O=C(O)c1ccccc1NS(=O)(=O)c1ccc2c3c(cccc13)C(=O)N2 | -5 | . | -0.37 | . | . | .
CCc1ccc(OCC(=O)Nc2ccc(S(=O)(=O)N3CCCC3)cc2)c(Br)c1 | . | 61 | 0.52 | 104 | 30* | 1
O=C(OCc1ccccc1)C1=[N+]([O-])OC(C(=O)OCc2ccccc2)C1c1c[nH]c2ccccc12 (centres undefined) | . | 81 | 1.9 | 88 | 5.6* | 1.2
Cc1cc(C)n(-c2nc3c(c(=O)[nH]c(=O)n3C)n2CC(O)COc2ccc(Cl)cc2Cl)n1 (centres undefined) | . | 48 | 0.18 | 72 | 13* | 1.2
CCOC(=O)c1nn(-c2ccc(F)cc2)c(-c2ccccc2)c1C(=O)c1ccccc1 | . | . | -3.1* | . | . | .
CCC1=C2CC[C@H]3C(=O)NC(=O)[C@H]3[C@H]2[C@@]2(C)C(=NCCc3c[nH]c4ccccc34)OC(=O)N2C1=O | . | . | . | . | . | 1.2
COc1cccc(C2CC(c3ccccc3OC)n3ncnc3N2)c1 (centres undefined) | -7 | 91 | . | 91 | 31* | 1.1
COC(=O)[C@H](CCSC)NC(=O)NCc1ccc(S(N)(=O)=O)cc1 | 1 | 90 | 0.33 | 99 | 1.9* | 1.1
CCOC(=O)C1CCN(c2nc(-c3ccccc3)nc3c2oc2ccccc23)CC1 | 4 | 85 | -1 | 97 | 63 | 1.2
COc1cc(C(=O)Nc2ccncc2)cc(OC)c1OC | 7 | 91 | 0.77 | 94 | 77 | 1.1
